Measured values as given in ChEMBL document CHEMBL3244323, “[1-Penicillamine,2-leucine]oxytocin. Synthesis and pharmacological and conformational studies of a potent peptide hormone inhibitor” (J Med Chem, 1979).
Changes are numbered by the printed parent chain. Active and inactive are the calls of the source. No cut-off for these calls is given here. *1 amine or outer side, *2 acyl side, *3 side chain or, on linkers, in order; H or OH if unused. Where a SMILES comes first, the peptide text is derived from it. Bridges are numbered along the chain shown (N, C = ends). [ ]: non-standard residue; d: D form. Tyr(3,5-Br2) = N[C@@H](Cc1cc(Br)c(O)c(Br)c1)C(=O)O; X1 = CCC(CC)(CC(=O)[*:1])S[*:2]; X2 = CC(C)(CC(=O)[*:1])S[*:2]; Pen = CC(C)(S)[C@H](N)C(=O)O

Legend:
[1] = biological target: T1, Oxytocin receptor (Mus musculus) (UniProt P97926); assay: Antagonist activity at oxytocin receptor in mouse mammary gland tissue assessed as inhibition of oxytocin-induced milk ejection by spectrophotometry
T1 sequence (whole entry): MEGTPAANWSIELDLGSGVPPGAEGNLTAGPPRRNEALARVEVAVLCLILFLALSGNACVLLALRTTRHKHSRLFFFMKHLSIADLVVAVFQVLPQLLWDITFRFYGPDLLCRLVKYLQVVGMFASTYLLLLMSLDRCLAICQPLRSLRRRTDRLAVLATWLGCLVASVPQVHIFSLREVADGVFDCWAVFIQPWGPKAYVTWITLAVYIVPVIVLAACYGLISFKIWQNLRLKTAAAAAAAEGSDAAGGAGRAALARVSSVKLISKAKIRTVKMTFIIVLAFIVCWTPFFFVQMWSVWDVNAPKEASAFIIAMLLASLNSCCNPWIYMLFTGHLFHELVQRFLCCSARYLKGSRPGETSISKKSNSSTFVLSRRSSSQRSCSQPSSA
How it was run: (§1)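 Mouse mammary gland tissue was incubated in vitro with oxytocin alone, or with oxytocin plus antagonist at up to 10^-5 M. Released milk was measured spectrophotometrically as absorbance. Values are mean ± SE from tissue of four mice.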

[2] = biological target: T2, Oxytocin receptor (Homo sapiens, UniProt P30559); assay: Antagonist activity at oxytocin receptor (unknown origin) assessed as inhibition of agonist-induced oxytocic response; conditions: read-out: pA2 (converted)
T2 sequence (P30559 whole entry): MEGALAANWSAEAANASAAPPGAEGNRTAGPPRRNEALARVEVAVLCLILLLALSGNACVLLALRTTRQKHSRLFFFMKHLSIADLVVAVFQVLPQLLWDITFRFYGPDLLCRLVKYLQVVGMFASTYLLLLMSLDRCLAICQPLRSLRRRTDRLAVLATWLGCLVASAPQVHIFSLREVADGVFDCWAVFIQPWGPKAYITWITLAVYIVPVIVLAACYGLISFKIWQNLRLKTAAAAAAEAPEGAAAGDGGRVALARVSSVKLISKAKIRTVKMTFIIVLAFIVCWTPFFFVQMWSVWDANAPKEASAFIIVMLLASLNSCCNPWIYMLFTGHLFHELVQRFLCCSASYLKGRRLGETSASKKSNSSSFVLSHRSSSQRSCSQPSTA
How it was run: (§2)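 Isolated uteri from rats in natural estrus, suspended in Mg-free van Dyke-Hasting's solution with isotonic contraction recording, bath 30 °C. Antagonism of oxytocin was analysed by the Schild method. pA2 is the negative log of the average molar antagonist concentration that reduces the response to 2x units of oxytocin to the response to x units.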

[3] = biological target: T3, Oxytocin receptor (Rattus norvegicus, UniProt P70536); assay: Antagonist activity at oxytocin receptor in rat assessed as inhibition of agonist-induced oxytocic response; conditions: read-out: pA2 (converted); how it was run: as §2
T3 sequence (P70536 whole entry): T1 sequence (whole entry) with I11V, A23E, L27R, R33Q, A159G, V169A, S245N, L344F, I361V

[4] = biological target: T4, Oxytocin receptor (Homo sapiens) (UniProt P30559); assay: Agonist activity at oxytocin receptor (unknown origin)
T4 sequence (whole entry): T2 sequence (P30559 whole entry)

[5] = biological target: T1, Oxytocin receptor (Mus musculus); assay: Antagonist activity at oxytocin receptor in mouse mammary gland tissue assessed as inhibition of oxytocin-induced milk ejection at 7.5X10'-6 M by spectrophotometry; how it was run: as §1
[6] = biological target: T5, Oxytocin receptor (Rattus norvegicus) (UniProt P70536); assay: Antagonist activity at oxytocin receptor in isolated rat uterus assessed as inhibition of oxytocic response at 0.25 ug/ml pretreated for 30 secs prior to oxytocin addition relative to control
T5 sequence (whole entry): T1 sequence (whole entry) with I11V, A23E, L27R, R33Q, A159G, V169A, S245N, L344F, I361V

[7] = biological target: T5, Oxytocin receptor (Rattus norvegicus); assay: Antagonist activity at oxytocin receptor in isolated rat uterus assessed as inhibition of oxytocin-induced oxytocic response at 20:1 compound to oxytocin ratio pretreated for 10 to 20 secs prior to oxytocin addition; conditions: concentration not given here
[8] = biological target: T5, Oxytocin receptor (Rattus norvegicus); assay: Antagonist activity at oxytocin receptor in isolated rat uterus assessed as incidence of regular phasic contractions of uterus at 0.25 ug/ml measured during 6 mins interval of compound dosing
[9] = biological target: T5, Oxytocin receptor (Rattus norvegicus); assay: Antagonist activity at oxytocin receptor in isolated rat uterus assessed as inhibition of oxytocin-induced oxytocic response at 20:1 compound to oxytocin ratio followed by compound washout
[10] = biological target: T1, Oxytocin receptor (Mus musculus); assay: Agonist activity at oxytocin receptor in mouse mammary gland tissue assessed as milk-ejecting activity at 10^-5 M by spectrophotometry
[11] = biological target: T3, Oxytocin receptor; assay: Antagonist activity at oxytocin receptor in isolated rat uterus assessed as inhibition of oxytocin-induced oxytocic response; conditions: read-out: pA2 (converted); how it was run: as §2
[12] = biological target: T5, Oxytocin receptor (Rattus norvegicus); assay: Antagonist activity at oxytocin receptor in isolated rat uterus assessed as inhibition of oxytocic response at 0.25 ug/ml added simultaneously with oxytocin
[13] = biological target: T5, Oxytocin receptor (Rattus norvegicus); assay: Antagonist activity at oxytocin receptor in isolated rat uterus assessed as reduction of subsequent contractions at 0.25 ug/ml measured during 10 mins interval of compound dosing
[14] = biological target: T5, Oxytocin receptor (Rattus norvegicus); assay: Antagonist activity at oxytocin receptor in isolated rat uterus assessed as inhibition of oxytocin-induced oxytocic response at 0.25 ug/ml followed by compound washout
[15] = biological target: T5, Oxytocin receptor (Rattus norvegicus); assay: Antagonist activity at oxytocin receptor in isolated rat uterus assessed as inhibition of oxytocin-induced contractions at 0.25 ug/ml dosed at the peak of first contraction measured during 10 mins interval of compound dosing
[16] = biological target: T5, Oxytocin receptor (Rattus norvegicus); assay: Antagonist activity at oxytocin receptor in isolated rat uterus assessed as incidence of regular phasic contractions of uterus at 0.25 ug/ml
[17] = biological target: T5, Oxytocin receptor (Rattus norvegicus); assay: Antagonist activity at oxytocin receptor in isolated rat uterus assessed as inhibition of oxytocin-induced oxytocic response at 20:1 compound to oxytocin ratio pretreated up to 90 secs prior to oxytocin addition

Q: With `CC[C@H](C)[C@@H]1NC(=O)[C@H](Cc2ccc(O)cc2)NC(=O)[C@@H](N)C(C)(C)SSC[C@@H](C(=O)N2CCC[C@H]2C(=O)N[C@@H](CC(C)C)C(=O)NCC(N)=O)NC(=O)[C@H](CC(N)=O)NC(=O)[C@H](CCC(N)=O)NC1=O` as the compound, how does the inhibition [1] read?
A: The inhibition was “Active”.

Q: And the Kb [2]?
A: Its Kb is 138 nM.

Q: How did the Kb [3] turn out when `CC[C@H](C)[C@@H]1NC(=O)[C@H](Cc2cc(Br)c(O)c(Br)c2)NC(=O)CCSSC[C@@H](C(=O)N2CCC[C@H]2C(=O)N[C@@H](CC(C)C)C(=O)NCC(N)=O)NC(=O)[C@H](CC(N)=O)NC(=O)[C@H](CCC(N)=O)NC1=O` was run?
A: The Kb was 89.1 nM.

Q: Which Activity [4] does the source give for `CC[C@H](C)[C@@H]1NC(=O)[C@H](CC(C)C)NC(=O)[C@@H](N)CSSC[C@@H](C(=O)N2CCC[C@H]2C(=O)N[C@@H](CC(C)C)C(=O)NCC(N)=O)NC(=O)[C@H](CC(N)=O)NC(=O)[C@H](CCC(N)=O)NC1=O` (H-CLIQNCPLG-NH2; disulfide 1-6) here?
A: The Activity was 0.5 U/mg.

Q: `CC[C@H](C)[C@@H]1NC(=O)[C@H](CC(C)C)NC(=O)[C@@H](N)C(C)(C)SSC[C@@H](C(=O)N2CCC[C@H]2C(=O)N[C@@H](CC(C)C)C(=O)NCC(N)=O)NC(=O)[C@H](CC(N)=O)NC(=O)[C@H](CCC(N)=O)NC1=O` (H-[Pen]LIQNCPLG-NH2; disulfide 1-6) was tested. Which inhibition [5] did it give?
A: Its inhibition is “Active”.

Q: And the inhibition [6]?
A: Its inhibition is 60%.

Q: What about the inhibition [7] of the same compound?
A: Its inhibition is 50%.

Q: What about the inhibition [8] of the same compound?
A: Its inhibition is “inactive”.

Q: And the inhibition [9]?
A: Its inhibition is “inactive”.

Q: What about the Activity [10] of the same compound?
A: The Activity was “inactive”.

Q: What about the Kb [11] of the same compound?
A: Its Kb is 72.4 nM.

Q: What about the inhibition [12] of the same compound?
A: Its inhibition is “inactive”.

Q: What about the Activity [13] of the same compound?
A: Its Activity is “Active”.

Q: And the inhibition [14]?
A: Its inhibition is “inactive”.

Q: And the inhibition [15]?
A: Its inhibition is “Active”.

Q: What about the Activity [16] of the same compound?
A: The Activity was “inactive”.

Q: What about the inhibition [17] of the same compound?
A: Its inhibition is “Active”.

Q: `CC[C@H](C)[C@@H]1NC(=O)[C@H](Cc2ccc(O)cc2)NC(=O)[C@@H](N)C(C)(C)SSC[C@@H](C(=O)N2CCC[C@H]2C(=O)N[C@@H](CC(C)C)C(=O)NCC(N)=O)NC(=O)[C@H](CC(N)=O)NC(=O)[C@H](CC(C)C)NC1=O` (H-[Pen]YILNCPLG-NH2; disulfide 1-6) was tested. Which Kb [2] did it give?
A: Its Kb is 170 nM.

Q: With `CC[C@H](C)[C@@H]1NC(=O)[C@H](Cc2ccc(O)cc2)NC(=O)CC(CC)(CC)SSC[C@@H](C(=O)N2CCC[C@H]2C(=O)N[C@@H](CC(C)C)C(=O)NCC(N)=O)NC(=O)[C@H](CC(N)=O)NC(=O)[C@H](CC(C)C)NC1=O` (YILNCPLG-NH2; linker N-5 via X1) as the compound, how does the Kb [2] read?
A: The Kb was 95.5 nM.

Q: `CC[C@H](C)[C@@H]1NC(=O)[C@H](Cc2ccc(O)cc2)NC(=O)CC(CC)(CC)SSC[C@@H](C(=O)N2CCC[C@H]2C(=O)N[C@@H](CC(C)C)C(=O)NCC(N)=O)NC(=O)[C@H](CC(N)=O)NC(=O)[C@H](CCC(N)=O)NC1=O` (YIQNCPLG-NH2; linker N-5 via X1) was tested. Which Kb [2] did it give?
A: The Kb was 57.5 nM.

Q: With `CC[C@H](C)[C@@H]1NC(=O)[C@H](Cc2ccc(O)cc2)NC(=O)CC(C)(C)SSC[C@@H](C(=O)N2CCC[C@H]2C(=O)N[C@@H](CC(C)C)C(=O)NCC(N)=O)NC(=O)[C@H](CC(N)=O)NC(=O)[C@H](CCC(N)=O)NC1=O` (YIQNCPLG-NH2; linker N-5 via X2) as the compound, how does the Kb [2] read?
A: Its Kb is 115 nM.

Q: Which Kb [3] does the source give for `CC[C@H](C)[C@@H]1NC(=O)[C@H](Cc2ccc(O)cc2)NC(=O)CC(C)(C)SSC[C@@H](C(=O)N2CCC[C@H]2C(=O)N[C@@H](CC(C)C)C(=O)NCC(N)=O)NC(=O)[C@H](CC(N)=O)NC(=O)[C@H]([C@@H](C)O)NC1=O` (YITNCPLG-NH2; linker N-5 via X2) here?
A: Its Kb is 31.6 nM.

Q: For `CC[C@H](C)[C@@H]1NC(=O)[C@H](Cc2cc(Br)c(O)c(Br)c2)NC(=O)CC(CC)(CC)SSC[C@@H](C(=O)N2CCC[C@H]2C(=O)N[C@@H](CC(C)C)C(=O)NCC(N)=O)NC(=O)[C@H](CC(N)=O)NC(=O)[C@H](CCC(N)=O)NC1=O` ([Tyr(3,5-Br2)]IQNCPLG-NH2; linker N-5 via X1), which Kb [3] is on record?
A: Its Kb is 83.2 nM.

Q: `CC[C@H](C)[C@@H]1NC(=O)[C@H](Cc2ccc(O)cc2)NC(=O)CCSSCC(C(=O)N2CCC[C@H]2C(=O)N[C@@H](CC(C)C)C(=O)NCC(N)=O)NC(=O)[C@H](CC(N)=O)NC(=O)[C@H](CCC(N)=O)NC1=O` (single isomer, unassigned) was tested. Which Activity [4] did it give?
A: The Activity was 803 U/mg.
